Measured values gathered from unrelated publications.
Each line is one published result; the experiments were not run side by side.
Target: Serine/threonine-protein kinase D2 (PRKD2, Homo sapiens, UniProt Q9BZL6)
Sequence (Q9BZL6 1-878, as in one of the studies): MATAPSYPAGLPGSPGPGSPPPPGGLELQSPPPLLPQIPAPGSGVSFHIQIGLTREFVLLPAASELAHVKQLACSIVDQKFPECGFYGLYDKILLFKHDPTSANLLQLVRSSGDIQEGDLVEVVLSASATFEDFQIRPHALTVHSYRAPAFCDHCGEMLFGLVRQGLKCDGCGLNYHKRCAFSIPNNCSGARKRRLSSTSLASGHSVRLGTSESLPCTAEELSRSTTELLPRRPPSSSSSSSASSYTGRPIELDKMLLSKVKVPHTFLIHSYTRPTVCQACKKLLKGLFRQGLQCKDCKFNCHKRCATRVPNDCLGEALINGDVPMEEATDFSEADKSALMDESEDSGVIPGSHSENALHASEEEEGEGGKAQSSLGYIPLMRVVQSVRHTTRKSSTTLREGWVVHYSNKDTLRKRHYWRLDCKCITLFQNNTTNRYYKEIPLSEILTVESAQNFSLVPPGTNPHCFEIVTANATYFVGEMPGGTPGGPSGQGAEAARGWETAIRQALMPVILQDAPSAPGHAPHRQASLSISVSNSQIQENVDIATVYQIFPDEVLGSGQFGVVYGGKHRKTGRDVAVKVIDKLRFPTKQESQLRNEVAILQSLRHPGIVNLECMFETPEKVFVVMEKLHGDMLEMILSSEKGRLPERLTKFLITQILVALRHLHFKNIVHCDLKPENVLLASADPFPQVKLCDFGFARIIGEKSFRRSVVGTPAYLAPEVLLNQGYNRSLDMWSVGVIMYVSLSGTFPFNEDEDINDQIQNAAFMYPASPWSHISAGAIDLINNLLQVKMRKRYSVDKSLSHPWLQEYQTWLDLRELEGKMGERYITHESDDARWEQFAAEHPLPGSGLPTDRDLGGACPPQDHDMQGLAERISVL

Cn1cc(-c2cccc(N3CCc4c(sc5c4CC(C)(C)C5)C3=O)c2CO)cc(Nc2ccncn2)c1=O
inhibition (enzyme activity, inhibitor; 1 µM): 0%

Nc1ncc(-c2nc(N3CCOCC3)nc(N3CCOCC3)n2)c(C(F)F)n1
remaining binding (binding, competition with immobilised ligand; 10 µM): 99%

Cn1cc(-c2cc(F)cc(N3CCn4c(cc5c4CCCC5)C3=O)c2CO)cc(Nc2ccc(N3CCN(C4COC4)CC3)cn2)c1=O
inhibition (enzyme activity, inhibitor; 0.1 µM): 11%

COc1ncccc1-c1cnn2ccc(N3CCN(C(=O)OC(C)C)CC3)nc12
remaining binding (binding, competition with immobilised ligand; 1 µM): 100%

COc1cc(Nc2ncc(F)c(Nc3ccc4c(n3)NC(=O)C(C)(C)O4)n2)cc(OC)c1OC
inhibition (binding; 10 µM): 0%

O=c1[nH]c2ccccc2n1C1CCN(Cc2ccc(-c3[nH]c4cc5ncnc5cc4nc3-c3ccccc3)cc2)CC1
remaining signal (cell-free assay; 0.5 µM): 109%

Cn1cncc1[C@](O)(COc1ccc(C#N)cc1-c1ccc(OC(F)(F)F)cc1)c1ccc(C#N)cc1
remaining binding (cell-free assay, competition with immobilised ligand; 1 µM): 84%

Cc1nn(C)cc1-c1nc2c(N3CCN(Cc4ccc(Cl)cc4)CC3)c(Cl)cnc2[nH]1
remaining binding (binding, competition with immobilised ligand; 1 µM): 100%

CC(C)(C)c1cc(C=C(C#N)C#N)cc(Br)c1O
remaining activity (enzyme activity, inhibitor; 0.5 µM): 108%
